The structures appear in SMILES notation. Converted amounts (≈) assume the structure as drawn. The source made the active and inactive calls. No cut-off for these calls is given here.

Data set [1] relates to Human immunodeficiency virus 1. The data set can be described thus: Antiviral activity against human PMA stimulated HIV1 expression in latently HIV1 infected U1 cells assessed as decrease in mRNA production. Format: functional, organism-based.
The subject of data set [2] is Human immunodeficiency virus 1. The data set can be described thus: Antiviral activity against human PMA-stimulated HIV1 expression in latently HIV1 infected U1 cells assessed as inhibition of viral p24 production. Format: functional, organism-based.
Data set [3] deals with Human immunodeficiency virus 1. The data set can be described thus: Inhibition of viral reactivation in SCID mouse inoculated with HIV1 infected OM10.1 cells at 50 mg/kg, ip for 3 days prior to hTNF alpha administration assessed as viral loads after 18 hrs. Set-up: dose 50 mg/kg. The data set is classed as functional, organism-based.
Data set [4] relates to Human immunodeficiency virus 1. The data set can be described thus: Antiviral activity against human TNF-alpha stimulated HIV1 expression in latently HIV1 infected OM10.1 cells assessed as inhibition of viral mRNA production. The data set is classed as functional, organism-based.
The subject of data set [5] is Human immunodeficiency virus 1. The data set can be described thus: Antiviral activity against human TNF alpha-stimulated HIV1 expression in latently HIV1 infected OM10.1 cells assessed as inhibition of viral p24 production. The data set is classed as functional, organism-based.
The test system of data set [6] is Human immunodeficiency virus 1. The data set can be described thus: Antiviral activity against HIV1 BaL chronically infected human M/M cells. Format: functional, organism-based. To be noted: Human immunodeficiency virus 1, BaL.
The test system of data set [7] is Human immunodeficiency virus 1. The data set can be described thus: Antiviral activity against latently HIV1 infected OM10.1 cells assessed as inhibition of viral p24 antigen production. The data set is classed as functional, organism-based.
Data set [8] deals with Human immunodeficiency virus 1. The data set can be described thus: Antiviral activity against latently HIV1 infected U1 cells assessed as inhibition of viral p24 antigen production. Format: functional, organism-based.
For data set [9], the system named is Human immunodeficiency virus 1. The data set can be described thus: Antiviral activity against human TNF-alpha stimulated HIV1 expression in latently HIV1 infected U1 cells assessed as decrease in mRNA production. The data set is classed as functional, organism-based.
Data set [10] deals with Human immunodeficiency virus 1. The data set can be described thus: Antiviral activity against human TNF alpha-stimulated HIV1 expression in latently HIV1 infected U1 cells assessed as inhibition of viral p24 production. The data set is classed as functional, organism-based.
The nature of data set [11]: Cytotoxicity against latently HIV1 infected OM10.1 cells by MTT method. Format: cell-based. To be noted: human, OM10.1 cells latently infected with HIV-1. The method in brief: (§1)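 OM-10.1 cells at 500,000 cells/ml were exposed to compound for 2 h, then stimulated with 1 ng/ml hTNF-α or 0.02 µM PMA for 2 days at 37°C. Viability was read by MTT staining. The selectivity index is CC50 from MTT divided by EC50 from p24 ELISA run in the same cultures.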
For orientation: Tetrazolium dyes change colour on reduction, which living cells bring about.

In data set [12] the test system is Human immunodeficiency virus 1. The data set can be described thus: Antiviral activity against human PMA-stimulated HIV1 expression in latently HIV1 infected OM10.1 cells assessed as inhibition of viral p24 production. The data set is classed as functional, organism-based.
A short description of data set [13]: Selectivity index, CC50 for OM10.1 cells to EC50 for HIV1 infected OM10.1 cells. Format: functional. The method in brief: as §1
In data set [14] the test system is Human immunodeficiency virus 1. The data set can be described thus: Antiviral activity against HIV1 BaL acutely infected human M/M cells. The data set is classed as functional, organism-based. The settings on record: Human immunodeficiency virus 1, BaL.
Data set [15] concerns Human immunodeficiency virus 1. The data set can be described thus: Antiviral activity against PMA stimulated HIV1 expression in latently HIV1 infected OM10.1 cells assessed as inhibition of viral mRNA production. The data set is classed as functional, organism-based.

For the compound `Cn1cc(C(=O)O)c(=O)c2ccc(N3CCN(c4nc5ccccc5s4)CC3)cc21`, the Activity entry in data set [1], in data set [2], in data set [7], in data set [8], in data set [9] and in data set [10] was “Dose-dependent effect” each time. Moreover, in [3], the result was Active. Moreover, the IC50 (commonly the midpoint of a concentration-inhibition curve) in data set [4] came out at 0.06 µg/mL (≈ 0.143 µM); in [15], 0.04 µg/mL (≈ 0.0951 µM). Besides, the EC50 (in general, the midpoint of the concentration-response curve) in data set [5] was 0.045 µg/mL (≈ 0.107 µM); in [6], 0.011 µg/mL (≈ 0.0262 µM); in data set [12], 0.04 µg/mL (≈ 0.0951 µM); in data set [14], 0.025 µg/mL (≈ 0.0595 µM). In addition, the values for the EC90 in data set [6] and in [14] were 0.16 µg/mL (≈ 0.381 µM) and 0.2 µg/mL (≈ 0.476 µM), respectively. For the same compound, half-maximal cytotoxicity in data set [11] (CC50) was put at 5 µg/mL (≈ 11.9 µM). Also, the “Ratio CC50/EC50” value in data set [13] was found to be 125.

`Cn1cc(C(=O)O)c(=O)c2ccc(N3CCN(c4cccc(C(F)(F)F)c4)CC3)cc21`: the Activity entry in data set [1], in data set [2], in [7], in data set [8], in [9] and in [10] was “Dose-dependent effect” each time. For the same compound, the result in data set [3] was Active. Also, the IC50 in data set [4] turned out to be 0.067 µg/mL (≈ 0.155 µM); in [15], 0.032 µg/mL (≈ 0.0742 µM). In addition, the EC50 in data set [5] was determined as 0.054 µg/mL (≈ 0.125 µM); in data set [6], 0.05 µg/mL (≈ 0.116 µM); in data set [12] it was 0.039 µg/mL (≈ 0.0904 µM); in [14] it was 0.05 µg/mL (≈ 0.116 µM). Further, the EC90 in [6] and in [14] was 1 µg/mL (≈ 2.32 µM) in each case. Also, the CC50 – broadly, the concentration giving 50% cytotoxicity – in data set [11] was found to be 5 µg/mL (≈ 11.6 µM). Also, the “Ratio CC50/EC50” value in data set [13] is listed as 125.
